Results on three molecules are retold here after ChEMBL document CHEMBL5661985, “In silico design of novel probes for the atypical opioid receptor MRGPRX2” (Nat Chem Biol, 2017).

Activity calls are given as the source filed them. No cut-off for these calls is given here. Where a SMILES comes first, the peptide text is derived from it.

In test [1] the target is T1, Mas-related G-protein coupled receptor member X2 (Homo sapiens, UniProt Q96LB1).
T1 sequence (Q96LB1 whole entry): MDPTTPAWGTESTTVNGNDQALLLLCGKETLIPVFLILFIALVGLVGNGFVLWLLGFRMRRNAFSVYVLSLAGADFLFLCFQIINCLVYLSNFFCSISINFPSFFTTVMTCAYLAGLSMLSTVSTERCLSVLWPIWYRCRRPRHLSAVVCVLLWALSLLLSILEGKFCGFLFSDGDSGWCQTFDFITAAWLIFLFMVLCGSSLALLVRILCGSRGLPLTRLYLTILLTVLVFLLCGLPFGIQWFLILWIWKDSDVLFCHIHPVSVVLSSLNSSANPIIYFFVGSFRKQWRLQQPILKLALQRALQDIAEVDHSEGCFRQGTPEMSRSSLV
Nature of the test: Agonist activity at MRGPRX2 (unknown origin) expressed in HTLA cells assessed as induction of beta-arrestin 2 recruitment incubated for 18 to 24 hrs by PRESTO-Tango assay. The class given is functional, cell-based. The note with it: read-out: pEC50 (converted).

The target of test [2] is T2, Mas-related G-protein coupled receptor member X2 (Homo sapiens) (UniProt Q96LB1).
T2 sequence (whole entry): T1 sequence (Q96LB1 whole entry)
Nature of the test: Agonist activity at N-terminal Flag-tagged human MRGPRX2 receptor expressed in FLP-IN/T-REX 293 cells assessed as increase in intracellular calcium release by FLIPR assay. As to conditions: filed as agonist. The class given is functional, cell-based. Summed up:
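FLIPR calcium: FLP-IN/T-REX HEK-293-T stable line with N-terminal FLAG codon-optimized receptor, induced 24 h with 1 μg/mL tetracycline in 1% dialyzed FBS (uninduced cells as control); FLIPR calcium dye plus 2.5 mM probenecid 1 h 37°C; 10 s baseline, then drug in HBSS/20 mM HEPES/probenecid pH 7.4, 16-point curve 10 μM to 0.003 nM; fluorescence 120 s; fold over basal, n=3 triplicate.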

Test [3] has as its target T1, Mas-related G-protein coupled receptor member X2. Description: Agonist activity at N-terminal Flag-tagged human MRGPRX2 receptor expressed in tetracycline-induced FLP-IN/T-REX 293 cells assessed as increase in intracellular calcium release by FLIPR assay. The test is classed as functional, cell-based. The note with it: read-out: pEC50 (converted).
In a further test the test system is Flp-In-T-REx-293. Nature of the test: Agonist activity at rodent MRGPRB2 receptor expressed in tetracycline-induced FLP-IN/T-REX 293 cells assessed as increase in intracellular calcium release at 0.003 to 100000 nM by FLIPR assay. The test is classed as cell-based. As to conditions: Rodentia, filed as agonist, dose 0.003-100000 nM.
The next test relates to HTLA. Description: Agonist activity at […] expressed in HTLA cells assessed as induction of beta-arrestin 2 recruitment incubated for 18 to 24 hrs by PRESTO-Tango assay. The test is classed as cell-based. As to conditions: Rodentia, filed as agonist, time 18-24 hrs. An outline of the steps:
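β-arrestin2 recruitment by PRESTO-Tango: HTLA cells transiently transfected (calcium phosphate) with codon-optimized MRGPRX2-Tango (WT or point mutant) or MRGPRB2-Tango, plated next day 20,000 cells/well on poly-L-lysine; drug in HBSS/20 mM HEPES/0.3% BSA pH 7.4 for 18–24 h; Bright-Glo luminescence (RLU); curves n=3 in triplicate, mutants n=4 in triplicate.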

Take `CC[C@H](C)[C@H](N)C(=O)N[C@@H](CC(N)=O)C(=O)N[C@@H](CC(C)C)C(=O)N[C@@H](CCCCN)C(=O)N[C@@H](C)C(=O)N[C@@H](CC(C)C)C(=O)N[C@@H](C)C(=O)N[C@@H](C)C(=O)N[C@@H](CC(C)C)C(=O)N[C@@H](C)C(=O)N[C@@H](CCCCN)C(=O)N[C@@H](CCCCN)C(=O)N[C@H](C(=O)N[C@@H](CC(C)C)C(N)=O)[C@@H](C)CC`: the EC50 is more than 31600 nM in test [1] and 11700 nM in test [3]. Besides, the result in test [2] was Active.
Take `COC1=CC2CN(C)CCC2C=C1` (stereo not drawn): the EC50 in test [3] was 1620 nM.
Regarding `C[C@@H](O)[C@@H]1NC(=O)[C@H](CCCCN)NC(=O)[C@H](Cc2c[nH]c3ccccc23)NC(=O)[C@H](Cc2ccccc2)NC(=O)[C@H](Cc2ccccc2)NC(=O)[C@H](CC(N)=O)NC(=O)[C@H](CCCCN)NC(=O)[C@@H](NC(=O)[C@@H]2CCCN2)CSSC[C@@H](C(=O)N[C@@H](CCCCN)C(=O)O)NC(=O)[C@H](CO)NC(=O)[C@H](CO)NC(=O)[C@H](Cc2ccccc2)NC1=O` (HELM PEPTIDE1{P.C.K.N.F.F.W.K.T.F.S.S.C.K}$PEPTIDE1,PEPTIDE1,2:R3-13:R3$$$V2.0), the result in the test with Flp-In-T-REx-293 and with HTLA was Active. Moreover, the EC50 was 145 nM in test [1] and 417 nM in test [3].
